What was measured:
[1] = test system: Cx43-hemichannels in primary bovine corneal endothelial cells (BCECs); settings: cited from earlier work
Cx43-hemichannels = settings: cited from earlier work; for effect on Cx43-hemichannel inhibition by high [Ca2+]i: 1 μM [Ca2+]i
Cx43 gap junctions = settings: cited from earlier work
[2] = test system: native HeLa cells, which lack endogenous Cx43 expression; assay: Whole-cell patch clamp recording in native HeLa cells; type: cell-based, human; settings: peptide 100 μM; voltage steps -30 to +60 mV; Supplementary Fig. 1
Outline: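 Whole-cell patch clamp was done on untransfected HeLa cells. The CsCl/EGTA/TEA pipette solution (pH 7.2) was set to 1 µM free Ca2+ and delivered test peptide (100 µM). Steps ran from −30 to +60 mV for 30 s, acquired at 4 kHz and filtered at 1 kHz.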

[3] = test system: Cx43-hemichannels in HeLa cells overexpressing Cx43; assay: Whole-cell patch clamp recording of unitary Cx43-hemichannel currents; type: cell-based, human; settings: peptide 100 μM via patch pipette
Cx43^M242 hemichannels = assay: ATP release from HeLa cells transiently expressing CT-truncated Cx43^M242; type: cell-based, human; settings: peptide 100 μM; Fig. 6b
Outline: (§1)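 HeLa cells were transiently transfected with the truncated Cx43 construct; empty-vector-transfected cells gave background release. Cells were triggered with 2 µM A23187 while exposed to vehicle or TAT-linked test peptides (100 µM). Extracellular ATP was measured by luciferin–luciferase and normalised to baseline from separate cultures in standard HBSS-HEPES. At least four independent measurements.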

[4] = test system: Cx43^ΔGap19M242-based hemichannels; assay: ATP release from HeLa cells transiently expressing Cx43^ΔGap19M242; type: cell-based, human; settings: peptide 100 μM; 2 μM A23187; n = 4; Fig. 7a
Outline: as §1

For `Cc1ccc2c(c1)C(=O)C1(O)CCN(c3ccccc3)C1=N2` (single isomer, unassigned; (-)) [(−)-blebbistatin], the “effect on thrombin-induced inhibition of Cx43-hemichannels in BCECs” value ([1]; thrombin-treated BCECs) is listed as “could be alleviated” and the “effect on Cx43-hemichannel inhibition by high [Ca2+]i” value (Cx43-hemichannels) is listed as “prevented the Cx43-hemichannel inhibition by high [Ca^2+]i”.

For “Gap19: nine amino acid sequence of L2, selective Cx43-hemichannel inhibitor (KQIEIKKFK; UniProt P17302 128-136, looked up, fragment)”, the “effect on Cx43 gap junctions” value (Cx43 gap junctions) is listed as “not affecting Cx43 gap junctions” and the “effect on opening of Cx43-hemichannels” value (Cx43-hemichannels) is listed as “inhibit the opening of Cx43-hemichannels”.

In the case of SPTAPLSPMSPPG [SH3], the “unitary current activity in native HeLa cells at 1 μM [Ca2+]i” value [2] is reported as “did not elicit any changes”, the “membrane charge transfer (Qm) summary at 1 μM [Ca2+]i” value ([3]; current traces integrated over time, Fig. 4j) is reported as “remove hemichannel inhibition” and the “effect on hemichannel opening activity at 50 nM [Ca2+]i” value ([3]; voltage steps -30 to +60 mV, 30 s, Fig. 4b, c) is reported as “did not affect”. The “effect on inhibition of Cx43-hemichannel currents by 1 μM [Ca2+]i” value ([3]; voltage steps -30 to +60 mV, 30 s, Fig. 4g-i) was “completely prevented the inhibition”.

For “YGRKKRRORRRDGANVDMHLKQTFTKKFKYGTFFHGK [TAT-L2]”, the “effect on Cx43 gap junctions” value (Cx43 gap junctions) is listed as “but not Cx43 gap junctions”, the “effect of TAT-L2 pre-treatment on the active area in BCECs” value ([1]; pre-treatment of BCECs) is listed as “severely reduced” and the “effect on opening of Cx43-hemichannels” value (Cx43-hemichannels) is listed as “inhibited the opening of Cx43-hemichannels”.

In the case of YGRKKRRQRRRSRPRPDDLFI [TAT-CT9], the “restoration of ATP release of Cx43^M242 hemichannels in response to 2 μM A23187” value (Cx43^M242 hemichannels) is given as “can restore the activity”, the “restoration of the thrombin-reduced active area in BCECs” value ([1]; thrombin-treated BCECs) is given as “could restore the thrombin-reduced active area” and the “effect on Cx43-hemichannel inhibition by high [Ca2+]i” value (Cx43-hemichannels) is given as “prevented the Cx43-hemichannel inhibition by high [Ca^2+]i”. For the same compound, the “restoration of the activity of Cx43^M239-based hemichannels” value (Cx43-hemichannels; cell-permeant synthetic peptide) was “can be restored”.

In the case of YGRKKRRQRRRSSPTAPLSPMSPPG [TAT-SH3], the “restoration of ATP release of Cx43^M242 hemichannels in response to 2 μM A23187” value (Cx43^M242 hemichannels) is reported as “restored the ATP release properties” and the “restoration of ATP release through Cx43^ΔGap19M242-based hemichannels” value [4] is reported as “could not be restored”.

For thrombin, the “effect of thrombin pre-treatment on the active area in BCECs” value ([1]; pre-treatment of BCECs) is given as “strongly reduced”.

From article PMC6318120 (Cellular and molecular life sciences : CMLS, 2017)
